Laboratory results: ChEMBL document CHEMBL4041524, “Synthesis and Characterization of a Novel γ-Aminobutyric Acid Type A (GABAA) Receptor Ligand That Combines Outstanding Metabolic Stability, Pharmacokinetics, and Anxiolytic Efficacy” (J Med Chem, 2016)
Activity calls are given as the source filed them. The calls are words filed in the database; no cut-off is given here.

How the values were obtained:
[1] = target: T1, GABA-A receptor; alpha-1/beta-3/gamma-2 (Homo sapiens, UniProt P14867+P18507+P28472); test: Binding affinity to human GABAA alpha1beta3gamma2 receptor expressed in HEK293 cells assessed as GABA-induced membrane potential change preincubated for 3 mins followed by addition of GABA measured after 3 mins by FLIPR assay; assay type: cell-based
T1 sequence (P14867 whole entry): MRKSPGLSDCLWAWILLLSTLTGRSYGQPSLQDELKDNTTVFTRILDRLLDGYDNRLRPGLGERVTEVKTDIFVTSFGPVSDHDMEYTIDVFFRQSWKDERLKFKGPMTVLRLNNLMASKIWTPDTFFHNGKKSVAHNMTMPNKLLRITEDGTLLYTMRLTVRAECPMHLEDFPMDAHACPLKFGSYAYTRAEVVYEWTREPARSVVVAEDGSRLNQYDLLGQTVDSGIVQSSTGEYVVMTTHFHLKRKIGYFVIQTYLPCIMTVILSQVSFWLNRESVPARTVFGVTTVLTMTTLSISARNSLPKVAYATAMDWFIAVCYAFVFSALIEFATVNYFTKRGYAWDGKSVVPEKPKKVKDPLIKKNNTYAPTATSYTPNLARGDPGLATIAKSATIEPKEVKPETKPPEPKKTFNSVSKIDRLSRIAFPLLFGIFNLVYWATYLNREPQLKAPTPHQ
T1 sequence (P18507 whole entry): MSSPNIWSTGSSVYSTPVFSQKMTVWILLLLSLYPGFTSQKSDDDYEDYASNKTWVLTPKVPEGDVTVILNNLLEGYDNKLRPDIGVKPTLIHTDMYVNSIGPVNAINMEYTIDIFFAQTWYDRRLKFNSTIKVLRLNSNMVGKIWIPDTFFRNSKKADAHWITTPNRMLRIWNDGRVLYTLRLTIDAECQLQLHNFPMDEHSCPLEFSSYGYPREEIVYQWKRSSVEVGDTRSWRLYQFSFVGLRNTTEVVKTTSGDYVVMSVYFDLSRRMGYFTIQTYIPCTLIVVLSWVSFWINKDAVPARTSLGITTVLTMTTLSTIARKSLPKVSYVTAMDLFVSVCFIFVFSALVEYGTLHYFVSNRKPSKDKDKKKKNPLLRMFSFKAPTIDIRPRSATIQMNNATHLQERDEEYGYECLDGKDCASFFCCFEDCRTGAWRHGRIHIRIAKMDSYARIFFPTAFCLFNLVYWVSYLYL
T1 sequence (P28472 whole entry): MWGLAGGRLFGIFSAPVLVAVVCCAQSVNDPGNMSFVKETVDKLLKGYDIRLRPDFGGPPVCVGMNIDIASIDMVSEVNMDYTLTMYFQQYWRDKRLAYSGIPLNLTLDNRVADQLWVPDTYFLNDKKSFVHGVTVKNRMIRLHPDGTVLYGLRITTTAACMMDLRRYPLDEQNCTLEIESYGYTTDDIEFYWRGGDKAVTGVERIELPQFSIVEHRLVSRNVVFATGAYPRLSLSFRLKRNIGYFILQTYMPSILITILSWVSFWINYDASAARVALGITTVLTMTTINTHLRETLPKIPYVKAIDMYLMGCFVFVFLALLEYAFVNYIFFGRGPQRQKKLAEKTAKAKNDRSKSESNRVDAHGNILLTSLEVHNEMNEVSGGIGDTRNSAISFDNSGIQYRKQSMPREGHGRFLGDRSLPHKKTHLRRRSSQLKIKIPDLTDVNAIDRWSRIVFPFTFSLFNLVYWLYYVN
Summary of the method: (§1)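 Stably transfected HEK293T cells expressing α1β3γ2 (n = 2) or α3β3γ2 (n = 1) GABAARs. Membrane potential was read as fluorescence changes on a FLIPR Tetra, and EC50 was derived.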

[2] = system: Mus musculus; test: Toxicity in Swiss Webster mouse assessed as sedation-like behavior at 30 mg/kg, ip measured after 30 mins; assay type: organism-based; conditions: in vivo, 0.5 h
Summary of the method: (§2)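 Male NIH Swiss Webster mice (n = 10) received vehicle or compound at 10 or 30 mg/kg i.p. 30 min before marble burying testing. Sedation-like behaviour was noted by observation. Analysis was ANOVA with Dunnett's test vs vehicle.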

[3] = system: Mus musculus; test: Toxicity in Swiss mouse assessed as change in motor coordination by measuring number of falls from the rotating rod at 10 mg/kg, ip administered 30 mins prior to testing measured for 2 mins by rotarod test relative to control; assay type: organism-based; conditions: in vivo
Summary of the method: (§3)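 The same mice used for marble burying were placed on a rotarod at 4 r.p.m. for 2 min. No fall was scored success, one fall partial, and two falls failure.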

[4] = Total plasma concentration in Sprague-Dawley rat at 10 mg/kg, po measured after 60 mins by LC-MS/MS analysis; assay type: ADME, organism-based
Summary of the method: (§4)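 Sprague-Dawley rats (n = 3 per time point) were given 10 mg/kg p.o. Total plasma concentrations were taken at 15, 30, 60 and 120 min. Brain levels of the dosed ligand and of the carboxylic acid metabolite were taken at 60 or 120 min.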

[5] = Drug uptake in Sprague-Dawley rat brain at 10 mg/kg, po measured after 60 mins by LC-MS/MS analysis; assay type: ADME, organism-based; conditions: read-out: Drug uptake; summary of the method: as §4
[6] = system: Liver; test: Metabolic stability in rat liver microsomes assessed as compound remaining at 4 uM measured after 30 mins in presence of NADPH by LC-MS/MS analysis; assay type: ADME, microsome; conditions: 0.5 h
Summary of the method: (§5)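 Human, mouse or rat liver microsomes were incubated with compound at 4 μM final for 30 min at 37 °C (n = 1). Percent of parent remaining was quantified by LC-MS/MS.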

[7] = system: Liver; test: Metabolic stability in human liver microsomes assessed as compound remaining at 4 uM measured after 30 mins in presence of NADPH by LC-MS/MS analysis; assay type: ADME, microsome; conditions: 0.5 h; summary of the method: as §5
[8] = system: Mus musculus; test: Anxiolytic-like activity in Swiss Webster mouse marble burying model of anxiety assessed as suppression of marble burying activity at 30 mg/kg, ip administered 30 mins prior to test relative to vehicle-control; assay type: functional, organism-based; summary of the method: as §2
[9] = target: T2, GABA-A receptor; alpha-3/beta-3/gamma-2 (Homo sapiens, UniProt P18507+P28472+P34903); test: Binding affinity to human GABAA alpha3beta3gamma2 receptor expressed in HEK293 cells assessed as GABA-induced membrane potential change preincubated for 3 mins followed by addition of GABA measured after 3 mins by FLIPR assay; assay type: cell-based; summary of the method: as §1
T2 sequence (P18507 whole entry): T1 sequence (P18507 whole entry)
T2 sequence (P28472 whole entry): T1 sequence (P28472 whole entry)
T2 sequence (P34903 whole entry): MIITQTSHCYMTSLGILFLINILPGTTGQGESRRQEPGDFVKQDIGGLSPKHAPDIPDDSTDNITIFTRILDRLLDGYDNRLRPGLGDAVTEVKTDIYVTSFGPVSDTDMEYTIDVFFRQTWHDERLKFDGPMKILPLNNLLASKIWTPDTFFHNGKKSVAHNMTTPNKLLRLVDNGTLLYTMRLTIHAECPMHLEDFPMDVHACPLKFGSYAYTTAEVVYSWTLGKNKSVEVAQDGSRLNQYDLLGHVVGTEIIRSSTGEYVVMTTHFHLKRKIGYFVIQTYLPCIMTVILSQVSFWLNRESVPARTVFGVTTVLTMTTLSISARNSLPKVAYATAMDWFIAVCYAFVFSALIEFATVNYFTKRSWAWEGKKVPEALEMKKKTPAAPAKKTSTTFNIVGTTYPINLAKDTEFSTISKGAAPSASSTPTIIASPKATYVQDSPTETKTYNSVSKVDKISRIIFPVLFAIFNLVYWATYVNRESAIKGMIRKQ

[10] = system: Mus musculus; test: Toxicity in Swiss mouse assessed as change in motor coordination by measuring number of falls from the rotating rod at 30 mg/kg, ip administered 30 mins prior to testing measured for 2 mins by rotarod test relative to control; assay type: organism-based; conditions: in vivo; summary of the method: as §3
[11] = system: Liver; test: Metabolic stability in mouse liver microsomes assessed as compound remaining at 4 uM measured after 30 mins in presence of NADPH by LC-MS/MS analysis; assay type: ADME, microsome; conditions: 0.5 h; summary of the method: as §5
[12] = Cytotoxicity against HEK293T cells assessed as viable cells measured after 18 hrs by CellTiter-Glo assay; assay type: cell-based, HEK-293T; conditions: human, read-out: LD50
Summary of the method: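 HEK293T cells were exposed to compound for 18 h (n = 4). Viable cells were quantified with CellTiter-Glo, and LD50 was derived.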

[13] = system: Mus musculus; test: Anxiolytic-like activity in Swiss Webster mouse marble burying model of anxiety assessed as suppression of marble burying activity at 10 mg/kg, ip administered 30 mins prior to test relative to vehicle-control; assay type: functional, organism-based; summary of the method: as §2

C#Cc1ccc2c(c1)C(c1ccccn1)=NCc1c(-c3nc(CC)no3)ncn1-2
EC50 [1]: > 20 µM
Activity [2]: Toxic
Activity [3]: Toxic
concentration at 1 h [4]: 1720 nM
concentration at 1 h [5]: 3090 nM
Stability [6]: 97%
Stability [7]: 91%
Activity [8]: Active
EC50 [9]: 3.02 µM
Activity [10]: Toxic
Stability [11]: 92%
CC50 at 18 h [12]: > 100 µM
Activity [13]: Active
